{
  "source": "ChEMBL document CHEMBL5649170",
  "about": "“Sustained microglial depletion with CSF1R inhibitor impairs parenchymal plaque development in an Alzheimer's disease model” (Nat Commun, 2019)",
  "key": {"[1]": {"assay": "Drug concentration in wildtype mouse brain at 75 ppm administered as rodent chow starting from 1.5 months and measured after 5 months", "type": "ADME, tissue-based", "settings": "route po, time 3.5 months, read-out: Ct", "summary_of_the_method": "(§1)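 WT or 5xFAD mice were fed PLX3397 in AIN-76A chow at 600 ppm or 75 ppm from 1.5 to 5 months of age. Terminal brain and plasma drug concentrations were determined at study end.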"}, "[2]": {"assay": "Drug concentration in 5XFAD mouse brain at 600 ppm administered as rodent chow starting from 1.5 months and measured after 5 months", "type": "ADME, tissue-based", "settings": "route po, time 3.5 months, read-out: Ct", "summary_of_the_method": "as §1"}, "[3]": {"molecular_target": "Vascular endothelial growth factor receptor 2 (Homo sapiens, UniProt P35968)", "sequence (P35968 whole entry)": "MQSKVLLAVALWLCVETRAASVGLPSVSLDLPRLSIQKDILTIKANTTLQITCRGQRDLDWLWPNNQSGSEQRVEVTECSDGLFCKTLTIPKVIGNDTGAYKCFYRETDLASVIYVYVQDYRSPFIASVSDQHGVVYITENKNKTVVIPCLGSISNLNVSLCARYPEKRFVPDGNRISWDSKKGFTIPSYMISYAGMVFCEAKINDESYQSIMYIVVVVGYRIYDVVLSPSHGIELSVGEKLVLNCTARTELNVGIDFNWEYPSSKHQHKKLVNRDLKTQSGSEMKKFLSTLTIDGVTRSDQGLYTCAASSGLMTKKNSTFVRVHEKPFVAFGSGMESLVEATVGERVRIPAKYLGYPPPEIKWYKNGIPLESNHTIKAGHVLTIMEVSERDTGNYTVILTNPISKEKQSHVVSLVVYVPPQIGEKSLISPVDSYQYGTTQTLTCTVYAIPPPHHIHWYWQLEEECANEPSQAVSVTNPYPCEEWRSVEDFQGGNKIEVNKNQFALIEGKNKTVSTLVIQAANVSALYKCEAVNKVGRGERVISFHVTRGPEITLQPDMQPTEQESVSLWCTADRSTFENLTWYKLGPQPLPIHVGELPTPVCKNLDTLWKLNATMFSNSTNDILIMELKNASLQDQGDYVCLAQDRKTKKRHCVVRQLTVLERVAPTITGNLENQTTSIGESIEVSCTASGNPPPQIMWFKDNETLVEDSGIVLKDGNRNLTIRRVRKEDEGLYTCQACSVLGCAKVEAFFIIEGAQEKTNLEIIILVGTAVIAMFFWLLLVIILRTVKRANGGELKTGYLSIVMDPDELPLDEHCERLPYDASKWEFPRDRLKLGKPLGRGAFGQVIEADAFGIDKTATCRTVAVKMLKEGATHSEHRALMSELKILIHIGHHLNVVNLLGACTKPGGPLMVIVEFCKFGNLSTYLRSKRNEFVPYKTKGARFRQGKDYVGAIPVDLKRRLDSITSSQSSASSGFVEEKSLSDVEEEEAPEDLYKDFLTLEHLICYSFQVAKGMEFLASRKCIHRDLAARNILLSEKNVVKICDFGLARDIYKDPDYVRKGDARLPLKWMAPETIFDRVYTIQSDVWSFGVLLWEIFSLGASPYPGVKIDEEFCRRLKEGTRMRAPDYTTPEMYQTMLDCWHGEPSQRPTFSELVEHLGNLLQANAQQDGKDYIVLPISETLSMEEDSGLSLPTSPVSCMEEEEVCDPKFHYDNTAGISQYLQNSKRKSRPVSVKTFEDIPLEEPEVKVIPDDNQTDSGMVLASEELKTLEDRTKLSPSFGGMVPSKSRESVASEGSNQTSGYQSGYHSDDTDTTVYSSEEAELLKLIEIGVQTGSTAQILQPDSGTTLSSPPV", "assay": "Inhibition of KDR (unknown origin)"}, "[4]": {"molecular_target": "Dual specificity protein kinase CLK2 (Homo sapiens, UniProt P49760)", "sequence (P49760 whole entry)": "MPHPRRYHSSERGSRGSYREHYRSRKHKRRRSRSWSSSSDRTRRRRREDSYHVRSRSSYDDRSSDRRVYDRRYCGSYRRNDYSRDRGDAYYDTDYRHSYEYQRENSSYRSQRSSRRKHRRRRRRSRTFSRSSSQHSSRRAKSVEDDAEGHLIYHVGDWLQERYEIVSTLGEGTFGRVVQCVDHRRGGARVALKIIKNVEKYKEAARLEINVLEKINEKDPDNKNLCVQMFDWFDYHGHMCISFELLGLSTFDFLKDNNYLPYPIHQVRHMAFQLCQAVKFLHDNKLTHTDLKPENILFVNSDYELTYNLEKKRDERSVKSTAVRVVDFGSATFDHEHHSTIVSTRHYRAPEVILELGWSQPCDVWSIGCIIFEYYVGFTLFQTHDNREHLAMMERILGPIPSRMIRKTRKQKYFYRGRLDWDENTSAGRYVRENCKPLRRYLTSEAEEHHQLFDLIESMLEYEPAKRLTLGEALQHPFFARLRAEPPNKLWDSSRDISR", "assay": "Inhibition of CLK2 (unknown origin)"}, "Ephrin type-A receptor 8": {"molecular_target": "Ephrin type-A receptor 8 (Homo sapiens, UniProt P29322)", "assay": "Inhibition of EPHA8 (unknown origin)"}, "[5]": {"molecular_target": "Vascular endothelial growth factor receptor 3 (Homo sapiens, UniProt P35916)", "assay": "Inhibition of FLT4 (unknown origin)"}, "[6]": {"molecular_target": "Insulin-like growth factor 1 receptor (Homo sapiens, UniProt P08069)", "sequence (P08069 31-736 limits assumed)": "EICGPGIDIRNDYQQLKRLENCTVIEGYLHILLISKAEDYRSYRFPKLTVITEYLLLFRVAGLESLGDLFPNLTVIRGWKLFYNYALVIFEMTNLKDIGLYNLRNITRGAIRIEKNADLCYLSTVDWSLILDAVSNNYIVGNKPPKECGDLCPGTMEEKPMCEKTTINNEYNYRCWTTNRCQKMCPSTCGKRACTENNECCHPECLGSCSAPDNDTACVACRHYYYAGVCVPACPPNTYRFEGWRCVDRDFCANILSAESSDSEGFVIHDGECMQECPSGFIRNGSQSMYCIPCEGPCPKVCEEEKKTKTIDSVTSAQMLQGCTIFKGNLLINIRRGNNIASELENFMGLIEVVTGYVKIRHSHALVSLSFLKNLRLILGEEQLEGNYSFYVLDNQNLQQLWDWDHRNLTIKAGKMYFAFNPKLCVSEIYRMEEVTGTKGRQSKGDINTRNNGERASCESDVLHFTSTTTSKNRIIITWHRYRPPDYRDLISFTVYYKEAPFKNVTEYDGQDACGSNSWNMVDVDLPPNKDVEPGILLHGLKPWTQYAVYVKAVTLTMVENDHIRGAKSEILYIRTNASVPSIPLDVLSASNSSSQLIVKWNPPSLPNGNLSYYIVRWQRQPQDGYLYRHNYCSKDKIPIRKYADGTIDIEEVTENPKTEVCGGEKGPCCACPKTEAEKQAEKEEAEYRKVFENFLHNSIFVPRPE", "sequence (P08069 741-1367 limits assumed)": "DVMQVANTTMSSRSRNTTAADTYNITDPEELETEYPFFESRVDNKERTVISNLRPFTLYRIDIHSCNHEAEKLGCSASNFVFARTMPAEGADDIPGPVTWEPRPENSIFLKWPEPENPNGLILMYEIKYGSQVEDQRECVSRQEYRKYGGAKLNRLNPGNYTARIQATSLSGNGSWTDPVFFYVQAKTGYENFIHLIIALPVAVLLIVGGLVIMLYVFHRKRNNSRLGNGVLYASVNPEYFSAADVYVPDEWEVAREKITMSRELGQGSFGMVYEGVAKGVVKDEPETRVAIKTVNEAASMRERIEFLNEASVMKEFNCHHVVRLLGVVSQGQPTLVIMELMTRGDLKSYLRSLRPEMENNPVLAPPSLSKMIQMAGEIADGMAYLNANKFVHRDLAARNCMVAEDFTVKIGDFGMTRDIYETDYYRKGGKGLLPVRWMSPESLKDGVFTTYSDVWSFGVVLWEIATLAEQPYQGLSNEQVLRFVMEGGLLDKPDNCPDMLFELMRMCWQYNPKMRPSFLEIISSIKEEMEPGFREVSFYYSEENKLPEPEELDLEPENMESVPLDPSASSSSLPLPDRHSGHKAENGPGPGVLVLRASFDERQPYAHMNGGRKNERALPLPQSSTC", "assay": "Inhibition of IGF1R (unknown origin)"}, "[7]": {"molecular_target": "Mitogen-activated protein kinase 12 (Homo sapiens, UniProt P53778)", "sequence (P53778 whole entry)": "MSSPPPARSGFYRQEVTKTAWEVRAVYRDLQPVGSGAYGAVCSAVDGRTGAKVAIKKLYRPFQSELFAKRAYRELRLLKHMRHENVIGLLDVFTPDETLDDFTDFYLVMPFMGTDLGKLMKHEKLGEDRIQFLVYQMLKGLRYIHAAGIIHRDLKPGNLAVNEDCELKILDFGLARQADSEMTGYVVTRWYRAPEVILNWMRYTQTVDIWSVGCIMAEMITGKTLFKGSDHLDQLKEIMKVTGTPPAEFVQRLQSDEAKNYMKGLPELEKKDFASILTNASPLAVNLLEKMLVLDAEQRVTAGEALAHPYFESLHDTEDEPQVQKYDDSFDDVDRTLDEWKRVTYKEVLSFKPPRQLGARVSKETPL", "assay": "Inhibition of MAPK12 (unknown origin)"}, "[8]": {"molecular_target": "MAP kinase-activated protein kinase 2 (Homo sapiens, UniProt P49137)", "assay": "Inhibition of MAPKAPK2 (unknown origin)"}, "Misshapen-like kinase 1": {"molecular_target": "Misshapen-like kinase 1 (Homo sapiens, UniProt Q8N4C8)", "sequence (Q8N4C8 whole entry)": "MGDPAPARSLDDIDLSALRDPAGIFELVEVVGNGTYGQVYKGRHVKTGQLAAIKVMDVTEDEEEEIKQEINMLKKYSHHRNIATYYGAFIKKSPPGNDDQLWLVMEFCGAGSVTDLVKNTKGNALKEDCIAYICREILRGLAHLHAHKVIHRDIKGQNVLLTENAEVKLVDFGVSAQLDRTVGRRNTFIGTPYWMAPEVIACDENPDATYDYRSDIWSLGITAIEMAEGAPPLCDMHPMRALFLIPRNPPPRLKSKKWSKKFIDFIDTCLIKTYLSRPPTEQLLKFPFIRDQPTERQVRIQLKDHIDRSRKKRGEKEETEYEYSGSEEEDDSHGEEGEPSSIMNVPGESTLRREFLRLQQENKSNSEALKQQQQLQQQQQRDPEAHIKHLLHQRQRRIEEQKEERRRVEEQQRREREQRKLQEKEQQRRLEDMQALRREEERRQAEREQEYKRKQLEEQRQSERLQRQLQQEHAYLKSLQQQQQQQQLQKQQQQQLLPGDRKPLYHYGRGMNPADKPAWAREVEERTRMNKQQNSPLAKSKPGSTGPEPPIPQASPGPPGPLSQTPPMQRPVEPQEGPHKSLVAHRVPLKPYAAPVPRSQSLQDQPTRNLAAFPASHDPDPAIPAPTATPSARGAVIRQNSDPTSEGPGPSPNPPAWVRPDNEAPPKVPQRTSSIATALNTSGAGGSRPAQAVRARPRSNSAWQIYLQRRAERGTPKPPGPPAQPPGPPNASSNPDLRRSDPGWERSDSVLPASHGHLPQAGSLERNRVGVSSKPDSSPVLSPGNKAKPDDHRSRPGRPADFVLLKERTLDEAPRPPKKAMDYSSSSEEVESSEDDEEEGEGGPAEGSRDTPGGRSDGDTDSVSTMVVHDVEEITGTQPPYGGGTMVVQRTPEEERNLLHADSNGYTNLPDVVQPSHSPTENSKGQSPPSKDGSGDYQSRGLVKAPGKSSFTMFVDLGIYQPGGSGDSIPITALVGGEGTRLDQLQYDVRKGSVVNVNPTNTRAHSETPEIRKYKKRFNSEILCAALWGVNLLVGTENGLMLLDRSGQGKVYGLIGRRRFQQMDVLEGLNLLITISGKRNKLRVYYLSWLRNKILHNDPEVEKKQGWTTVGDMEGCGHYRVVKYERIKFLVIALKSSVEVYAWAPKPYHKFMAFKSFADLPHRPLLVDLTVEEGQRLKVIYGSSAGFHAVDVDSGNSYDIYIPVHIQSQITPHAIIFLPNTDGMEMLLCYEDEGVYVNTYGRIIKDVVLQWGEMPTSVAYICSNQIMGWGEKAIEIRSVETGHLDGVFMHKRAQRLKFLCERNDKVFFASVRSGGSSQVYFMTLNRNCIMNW", "assay": "Inhibition of MINK1 (unknown origin)"}, "[9]": {"assay": "Clearance in dog at 1.00 mg/kg, iv administered as single dose", "type": "ADME, organism-based, Canis lupus familiaris", "settings": "in vivo"}, "[10]": {"assay": "AUC (0 to infinity) in mouse at 45 mg/kg, po administered as single dose via gavage", "type": "ADME, organism-based", "settings": "in vivo"}, "[11]": {"assay": "Drug concentration in mouse plasma at 300 ppm administered as rodent chow for 14 days", "type": "ADME, cell-free", "settings": "route po, time 14 day"}, "Mus musculus [12]": {"tested_on": "Mus musculus", "assay": "Antialzheimer activity in 5XFAD mouse assessed as number of Iba positive cells per FOV in retro spinal cortex at 1200 ppm administered as rodent chow starting from 1.5 months and measured after 7 months (reference value: 473 to 792)", "type": "functional", "settings": "route po, time 5.5 months, 4015 h"}, "Mus musculus [13]": {"tested_on": "Mus musculus", "assay": "Antialzheimer activity in 5XFAD mouse assessed as microglial elimination at 1200 ppm administered as rodent chow for 24 weeks relative to control", "type": "functional", "settings": "route po"}, "Mus musculus [14]": {"tested_on": "Mus musculus", "assay": "Antialzheimer activity in 5XFAD mouse assessed as time to locate platform at 1200 ppm administered as rodent chow for 10 to 24 weeks by Morris water maze test (reference value: 6.5 to 60 sec)", "type": "functional", "settings": "route po, time 10-24 weeks", "summary_of_the_method": "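Morris water maze: a circular pool was filled with opaque water (white paint added), and mice were given four trials per acquisition day. Twenty-four hours after the last acquisition day, the platform was removed for a 60 s probe trial. Mice had been on 1200 ppm PLX5622 or control chow for 10 or 24 weeks from 1.5 months of age.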"}, "Mus musculus [15]": {"tested_on": "Mus musculus", "assay": "Antialzheimer activity in 5XFAD mouse assessed as proportion of time spent freezing at 1200 ppm administered as rodent chow for 10 to 24 weeks by […] (reference value: 0.00 to 0.43)", "type": "functional", "settings": "route po, time 10-24 weeks"}, "Mus musculus [16]": {"tested_on": "Mus musculus", "assay": "Antialzheimer activity in 5XFAD mouse assessed as number of pyroglutamate-3-modified positive plaques per FOV in cortex at 1200 ppm administered as rodent chow starting from 1.5 months and measured after 7 months by Thio-S staining based confocal microscopic analysis (reference value: 14 to 34)", "type": "functional", "settings": "route po, time 5.5 months, 4015 h"}, "Mus musculus [17]": {"tested_on": "Mus musculus", "assay": "Antialzheimer activity in 5XFAD mouse assessed as microglial elimination in thalamus at 1200 ppm administered as rodent chow for 10 weeks by Thio-S staining based confocal microscopic analysis", "type": "functional, organism-based", "settings": "route po", "summary_of_the_method": "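1.5-month-old 5xFAD mice fed 1200 ppm PLX5622 chow for 10 weeks; free-floating sections stained with Thio-S and immunolabeled for IBA1 (5% normal serum/0.2% Triton X-100 block, 60 min); confocal imaging of cortex and thalamus to assess remaining microglia.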"}, "Mus musculus [18]": {"tested_on": "Mus musculus", "assay": "Effect on APP processing pathway in 5XFAD mouse assessed as C99 protein signal intensity in cortex at 1200 ppm administered as rodent starting from 1.5 months and measured after 7 months (reference value: 49.412 to 179.884 %)", "type": "functional", "settings": "route po, time 5.5 months, 4015 h"}, "[19]": {"assay": "Effect on Siglech gene expression in wild type mouse hippocampus at 1200 ppm administered as rodent chow starting from 1.5 months and measured after 7 months by RNA-Seq analysis (reference value: 3.309 to 4.234 RPKM)", "type": "functional", "settings": "route po, time 5.5 months, 4015 h"}, "[20]": {"assay": "Effect on Ctsz gene expression in wild type mouse cortex at 1200 ppm administered as rodent chow starting from 1.5 months and measured after 7 months by RNA-Seq analysis (reference value: 12.903 to 16.267 RPKM)", "type": "functional", "settings": "route po, time 5.5 months, 4015 h"}, "[21]": {"assay": "Effect on Ctsz gene expression in wild type mouse thalamus at 1200 ppm administered as rodent chow starting from 1.5 months and measured after 7 months by RNA-Seq analysis (reference value: 13.234 to 17.920 RPKM)", "type": "functional", "settings": "route po, time 5.5 months, 4015 h"}, "[22]": {"assay": "Effect on Ctsz gene expression in 5XFAD mouse thalamus at 1200 ppm administered as rodent chow starting from 1.5 months and measured after 7 months by RNA-Seq analysis (reference value: 23.715 to 34.765 RPKM)", "type": "functional", "settings": "route po, time 5.5 months, 4015 h"}, "[23]": {"assay": "Effect on Itgax gene expression in 5XFAD mouse cortex at 1200 ppm administered as rodent chow starting from 1.5 months and measured after 7 months by RNA-Seq analysis (reference value: 1.746 to 3.999 RPKM)", "type": "functional", "settings": "route po, time 5.5 months, 4015 h"}, "[24]": {"assay": "Effect on Itgax gene expression in 5XFAD mouse thalamus at 1200 ppm administered as rodent chow starting from 1.5 months and measured after 7 months by RNA-Seq analysis (reference value: 1.842 to 2.823 RPKM)", "type": "functional", "settings": "route po, time 5.5 months, 4015 h"}, "[25]": {"assay": "Effect on Zfp286 gene expression in wildtype mouse hippocampus assessed as percent change in Reads Per kilo base per Million mapped reads at 1200 ppm administered as rodent chow starting from 1.5 months and measured after 7 months by RNA-Seq analysis (reference value: 85.126 to 114.292 %)", "type": "functional", "settings": "route po, time 5.5 months, 4015 h"}, "[26]": {"assay": "Effect on Nrg3 gene expression in wildtype mouse hippocampus assessed as percent change in Reads Per kilo base per Million mapped reads at 1200 ppm administered as rodent chow starting from 1.5 months and measured after 7 months by RNA-Seq analysis (reference value: 84.058 to 111.732 %)", "type": "functional", "settings": "route po, time 5.5 months, 4015 h"}, "Mus musculus [27]": {"tested_on": "Mus musculus", "assay": "Prevention of P2ry12 gene upregulation in 5XFAD mouse hippocampus at 1200 ppm administered as rodent chow starting from 1.5 months and measured after 7 months by Nanostring analysis", "type": "functional, tissue-based", "settings": "route po, time 5.5 months"}, "Mus musculus [28]": {"tested_on": "Mus musculus", "assay": "Prevention of Grn gene upregulation in 5XFAD mouse hippocampus at 1200 ppm administered as rodent chow starting from 1.5 months and measured after 7 months by Nanostring analysis", "type": "functional, tissue-based", "settings": "route po, time 5.5 months"}, "Mus musculus [29]": {"tested_on": "Mus musculus", "assay": "Antialzheimer activity in 5XFAD mouse assessed as number of GFAP positive cells per FOV at 1200 ppm administered as rodent chow starting from 1.5 months to 4 months followed by compound removal and measured after 1 month by immunolabeling based confocal microscopic analysis (reference value: 20 to 71)", "type": "functional", "settings": "route po, time 2.5 months, 1825 h"}, "Mus musculus [30]": {"tested_on": "Mus musculus", "assay": "Antialzheimer activity in 5XFAD mouse assessed as microglial elimination in brain at 1200 ppm administered as rodent chow by Thio-S staining based confocal microscopic analysis", "settings": "route po"}},
  "note": "The source made the active and inactive calls. The rule behind the calls is not given here.",
  "data": [
    {"smiles": "FC(F)(F)c1ccc(CNc2ccc(Cc3c[nH]c4ncc(Cl)cc34)cn2)cn1", "note": "[PEXIDARTINIB]", "values": [
      {"measurement": "concentration at 2555 h", "setting": "[1]", "result": 300, "unit": "nM"},
      {"measurement": "concentration at 2555 h", "setting": "[2]", "result": 5600, "unit": "nM"}
    ]},
    {"smiles": "COc1ncc(F)cc1CNc1ccc(Cc2c[nH]c3ncc(C)cc23)c(F)n1", "note": "[PLX-5622]", "values": [
      {"measurement": "IC50", "setting": "[3]", "result": 1100, "unit": "nM"},
      {"measurement": "IC50", "setting": "[4]", "result": "> 1000", "unit": "nM"},
      {"measurement": "IC50", "setting": "Ephrin type-A receptor 8", "result": "> 1000", "unit": "nM"},
      {"measurement": "IC50", "setting": "[5]", "result": "> 1000", "unit": "nM"},
      {"measurement": "IC50", "setting": "[6]", "result": "> 1000", "unit": "nM"},
      {"measurement": "IC50", "setting": "[7]", "result": "> 1000", "unit": "nM"},
      {"measurement": "IC50", "setting": "[8]", "result": "> 1000", "unit": "nM"},
      {"measurement": "IC50", "setting": "Misshapen-like kinase 1", "result": "> 1000", "unit": "nM"},
      {"measurement": "clearance", "setting": "[9]", "result": 3, "unit": "mL/min/kg"},
      {"measurement": "AUC(0-inf)", "setting": "[10]", "result": 215, "unit": "µg·h/mL"},
      {"measurement": "concentration at 336 h", "setting": "[11]", "result": 4340, "unit": "ng/mL"},
      {"measurement": "Activity", "setting": "Mus musculus [12]", "result": 2},
      {"measurement": "Activity", "setting": "Mus musculus [13]", "result": 97, "unit": "%"},
      {"measurement": "Time", "setting": "Mus musculus [14]", "result": 9.2, "unit": "s"},
      {"measurement": "Activity", "setting": "Mus musculus [15]", "result": 0.07},
      {"measurement": "Activity", "setting": "Mus musculus [16]", "result": 0},
      {"measurement": "Activity", "setting": "Mus musculus [17]", "result": "inactive"},
      {"measurement": "Activity", "setting": "Mus musculus [18]", "result": 75.956, "unit": "%"},
      {"measurement": "Activity", "setting": "[19]", "result": 0, "unit": "RPKM"},
      {"measurement": "Activity", "setting": "[20]", "result": 11.205, "unit": "RPKM"},
      {"measurement": "Activity", "setting": "[21]", "result": 11.055, "unit": "RPKM"},
      {"measurement": "Activity", "setting": "[22]", "result": 13.618, "unit": "RPKM"},
      {"measurement": "Activity", "setting": "[23]", "result": 0.086, "unit": "RPKM"},
      {"measurement": "Activity", "setting": "[24]", "result": 0.043, "unit": "RPKM"},
      {"measurement": "Activity", "setting": "[25]", "result": 76.544, "unit": "%"},
      {"measurement": "Activity", "setting": "[26]", "result": 59.872, "unit": "%"},
      {"measurement": "Activity", "setting": "Mus musculus [27]", "result": "Active"},
      {"measurement": "Activity", "setting": "Mus musculus [28]", "result": "Active"},
      {"measurement": "Activity", "setting": "Mus musculus [29]", "result": 10},
      {"measurement": "Activity", "setting": "Mus musculus [30]", "result": "Active"}
    ]}
  ]
}
